# Results published in ChEMBL document CHEMBL1687878, “Synthesis and biological evaluation of substituted (thieno[2,3-d]pyrimidin-4-ylthio)carboxylic acids as inhibitors of human protein kinase CK2” (Eur J Med Chem, 2011).
# Legend:
# Casein kinase II = Casein kinase II (Homo sapiens, UniProt P19784+P67870+P68400); assay: Inhibition of recombinant human CK2 activity assessed as [gamma-32P]ATP incorporation into substrate peptide after 20 mins in presence of 50 uM ATP; format: protein-complex assay
# Casein kinase II, sequence (P67870 whole entry): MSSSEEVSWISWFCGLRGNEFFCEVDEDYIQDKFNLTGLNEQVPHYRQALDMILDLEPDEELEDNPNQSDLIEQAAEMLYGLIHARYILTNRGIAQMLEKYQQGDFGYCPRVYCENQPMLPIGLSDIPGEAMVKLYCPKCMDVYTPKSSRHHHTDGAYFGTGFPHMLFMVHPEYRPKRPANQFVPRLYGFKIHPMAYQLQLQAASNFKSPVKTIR
# Casein kinase II, sequence (P68400 whole entry): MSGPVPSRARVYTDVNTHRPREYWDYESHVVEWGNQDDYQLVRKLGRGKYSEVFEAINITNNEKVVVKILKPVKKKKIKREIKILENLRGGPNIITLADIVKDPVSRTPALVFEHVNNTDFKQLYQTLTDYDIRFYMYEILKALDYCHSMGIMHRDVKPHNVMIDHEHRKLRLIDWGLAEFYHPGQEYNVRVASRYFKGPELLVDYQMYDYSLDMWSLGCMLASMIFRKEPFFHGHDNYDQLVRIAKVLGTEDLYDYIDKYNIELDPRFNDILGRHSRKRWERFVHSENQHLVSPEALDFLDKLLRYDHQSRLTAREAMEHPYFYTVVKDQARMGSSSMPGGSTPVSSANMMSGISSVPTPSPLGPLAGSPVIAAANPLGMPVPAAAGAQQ
# Casein kinase II, sequence (P19784 whole entry): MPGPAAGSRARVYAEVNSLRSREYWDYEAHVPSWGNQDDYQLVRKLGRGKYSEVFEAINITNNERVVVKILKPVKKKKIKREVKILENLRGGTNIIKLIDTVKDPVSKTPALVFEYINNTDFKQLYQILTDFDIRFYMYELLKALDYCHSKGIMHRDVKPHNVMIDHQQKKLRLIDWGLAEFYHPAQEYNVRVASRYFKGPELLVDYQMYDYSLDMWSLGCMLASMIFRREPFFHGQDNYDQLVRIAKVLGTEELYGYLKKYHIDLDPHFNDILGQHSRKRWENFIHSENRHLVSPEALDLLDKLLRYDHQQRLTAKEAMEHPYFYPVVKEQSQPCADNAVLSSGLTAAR
# Summary of the method: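 Radiometric assay with 10 units of recombinant human CK2 in 20 mM Tris-HCl pH 7.5, 50 mM KCl, 10 mM MgCl2. It used 50 µM ATP plus γ-32P ATP (specific activity 100 µCi/µM) and serially diluted inhibitor, run 20 min at 30 °C. The reaction was stopped with 10% phosphoric acid, spotted on phosphocellulose paper, washed with 1% phosphoric acid and Cherenkov-counted. Percent inhibition was taken relative to the DMSO no-inhibitor control, and IC50 was derived from the dilution series.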
# [1] = target: Casein kinase II (Homo sapiens) (UniProt P67870+P68400+P19784); assay: Inhibition of recombinant human CK2 kinase assessed as residual activity at 10 uM in presence of 100 uM ATP; format: protein-complex assay
# Summary of the method: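 CK2 residual activity was measured with 10 µM inhibitor and a final ATP of 100 µM. It is expressed as a percentage of the no-inhibitor control.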
# [2] = target: Hepatocyte growth factor receptor (Homo sapiens) (UniProt P08581); assay: Inhibition of recombinant human Met kinase assessed as residual activity at 10 uM in presence of 100 uM ATP
# Hepatocyte growth factor receptor (Homo sapiens), sequence (P08581 whole entry): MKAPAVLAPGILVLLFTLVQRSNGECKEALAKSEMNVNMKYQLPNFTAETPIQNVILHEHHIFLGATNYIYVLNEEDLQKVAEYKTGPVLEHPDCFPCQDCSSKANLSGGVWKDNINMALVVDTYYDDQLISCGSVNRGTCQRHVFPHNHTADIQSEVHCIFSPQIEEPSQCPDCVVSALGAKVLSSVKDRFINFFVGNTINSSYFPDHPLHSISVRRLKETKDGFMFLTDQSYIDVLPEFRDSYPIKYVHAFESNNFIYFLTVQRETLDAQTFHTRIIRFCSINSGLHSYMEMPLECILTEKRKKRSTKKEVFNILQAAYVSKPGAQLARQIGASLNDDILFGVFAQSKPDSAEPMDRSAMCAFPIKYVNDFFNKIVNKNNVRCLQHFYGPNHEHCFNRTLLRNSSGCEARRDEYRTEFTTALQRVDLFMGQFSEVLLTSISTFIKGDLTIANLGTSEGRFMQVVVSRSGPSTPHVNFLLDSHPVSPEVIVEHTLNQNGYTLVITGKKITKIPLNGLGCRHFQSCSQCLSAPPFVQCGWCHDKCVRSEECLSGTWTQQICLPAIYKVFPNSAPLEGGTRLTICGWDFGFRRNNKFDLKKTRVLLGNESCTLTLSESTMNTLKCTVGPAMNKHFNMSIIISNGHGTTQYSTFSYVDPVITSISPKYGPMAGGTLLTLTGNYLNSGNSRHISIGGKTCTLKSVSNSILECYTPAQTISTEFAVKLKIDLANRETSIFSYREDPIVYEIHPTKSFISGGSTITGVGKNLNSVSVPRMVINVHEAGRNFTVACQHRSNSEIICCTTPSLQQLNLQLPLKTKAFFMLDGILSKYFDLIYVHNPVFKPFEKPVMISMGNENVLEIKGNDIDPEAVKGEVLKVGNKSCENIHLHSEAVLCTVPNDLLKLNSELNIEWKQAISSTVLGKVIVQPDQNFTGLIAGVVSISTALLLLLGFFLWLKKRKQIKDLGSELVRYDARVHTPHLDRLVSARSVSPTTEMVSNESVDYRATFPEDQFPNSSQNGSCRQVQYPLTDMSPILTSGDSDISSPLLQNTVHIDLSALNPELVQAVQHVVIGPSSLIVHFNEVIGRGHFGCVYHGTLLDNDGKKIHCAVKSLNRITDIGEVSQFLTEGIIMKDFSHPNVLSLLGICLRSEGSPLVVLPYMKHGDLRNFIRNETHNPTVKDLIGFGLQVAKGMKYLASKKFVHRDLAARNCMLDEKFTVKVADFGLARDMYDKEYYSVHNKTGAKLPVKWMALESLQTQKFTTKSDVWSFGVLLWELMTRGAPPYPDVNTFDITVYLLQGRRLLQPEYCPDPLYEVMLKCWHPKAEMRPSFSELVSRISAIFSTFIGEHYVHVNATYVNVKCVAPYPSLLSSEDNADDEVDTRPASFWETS
# Summary of the method: (§1)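 Inhibitor was tested at 10 µM with a final ATP of 100 µM. Residual activity is expressed as a percentage of the control without inhibitor.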
# [3] = target: Angiopoietin-1 receptor (Homo sapiens) (UniProt Q02763); assay: Inhibition of recombinant human Tie2 kinase assessed as residual activity at 10 uM in presence of 100 uM ATP; summary of the method: as §1
# [4] = target: T1, Aurora kinase A (Homo sapiens) (UniProt O14965); assay: Inhibition of recombinant human Aurora A kinase assessed as residual activity at 10 uM in presence of 100 uM ATP; summary of the method: as §1
# T1 sequence (whole entry): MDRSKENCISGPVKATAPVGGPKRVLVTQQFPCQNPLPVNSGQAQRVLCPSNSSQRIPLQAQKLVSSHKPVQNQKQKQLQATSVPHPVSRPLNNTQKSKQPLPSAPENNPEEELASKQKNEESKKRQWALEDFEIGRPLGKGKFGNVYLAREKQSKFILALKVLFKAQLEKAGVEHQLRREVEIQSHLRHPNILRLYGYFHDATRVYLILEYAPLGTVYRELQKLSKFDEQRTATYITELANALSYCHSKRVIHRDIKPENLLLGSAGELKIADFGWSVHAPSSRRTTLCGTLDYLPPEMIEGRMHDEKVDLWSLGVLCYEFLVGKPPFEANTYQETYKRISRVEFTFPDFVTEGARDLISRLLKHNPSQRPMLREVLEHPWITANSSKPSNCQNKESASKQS
# [5] = target: Fibroblast growth factor receptor 1 (Homo sapiens) (UniProt P11362); assay: Inhibition of recombinant human FGFR1 kinase assessed as residual activity at 10 uM in presence of 100 uM ATP; summary of the method: as §1
# Fibroblast growth factor receptor 1 (Homo sapiens), sequence (P11362 22-822 limits assumed): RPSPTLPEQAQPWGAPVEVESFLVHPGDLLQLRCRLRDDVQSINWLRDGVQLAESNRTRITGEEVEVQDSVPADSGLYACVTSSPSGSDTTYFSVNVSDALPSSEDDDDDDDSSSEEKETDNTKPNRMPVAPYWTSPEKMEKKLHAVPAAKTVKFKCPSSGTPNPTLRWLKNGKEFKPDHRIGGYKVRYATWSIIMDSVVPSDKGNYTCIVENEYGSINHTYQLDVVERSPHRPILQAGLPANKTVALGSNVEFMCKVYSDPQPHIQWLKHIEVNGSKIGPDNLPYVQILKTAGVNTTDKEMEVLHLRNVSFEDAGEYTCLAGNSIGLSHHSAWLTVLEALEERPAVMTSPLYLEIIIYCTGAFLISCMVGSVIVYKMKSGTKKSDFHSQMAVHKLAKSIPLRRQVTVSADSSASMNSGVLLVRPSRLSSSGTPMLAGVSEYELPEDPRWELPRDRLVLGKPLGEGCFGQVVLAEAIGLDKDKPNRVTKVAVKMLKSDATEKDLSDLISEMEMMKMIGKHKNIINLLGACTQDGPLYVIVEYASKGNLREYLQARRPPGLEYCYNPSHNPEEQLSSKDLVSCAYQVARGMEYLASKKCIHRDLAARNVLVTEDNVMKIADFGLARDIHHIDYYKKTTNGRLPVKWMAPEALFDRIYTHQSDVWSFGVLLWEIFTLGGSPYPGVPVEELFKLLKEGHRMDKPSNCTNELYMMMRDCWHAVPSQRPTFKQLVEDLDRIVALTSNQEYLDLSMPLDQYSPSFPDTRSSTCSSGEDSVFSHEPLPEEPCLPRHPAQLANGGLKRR
# [6] = target: Rho-associated protein kinase 1 (Homo sapiens) (UniProt Q13464); assay: Inhibition of recombinant human Rock1 kinase assessed as residual activity at 10 uM in presence of 100 uM ATP; summary of the method: as §1
# Rho-associated protein kinase 1 (Homo sapiens), sequence (Q13464 2-1354 limits assumed): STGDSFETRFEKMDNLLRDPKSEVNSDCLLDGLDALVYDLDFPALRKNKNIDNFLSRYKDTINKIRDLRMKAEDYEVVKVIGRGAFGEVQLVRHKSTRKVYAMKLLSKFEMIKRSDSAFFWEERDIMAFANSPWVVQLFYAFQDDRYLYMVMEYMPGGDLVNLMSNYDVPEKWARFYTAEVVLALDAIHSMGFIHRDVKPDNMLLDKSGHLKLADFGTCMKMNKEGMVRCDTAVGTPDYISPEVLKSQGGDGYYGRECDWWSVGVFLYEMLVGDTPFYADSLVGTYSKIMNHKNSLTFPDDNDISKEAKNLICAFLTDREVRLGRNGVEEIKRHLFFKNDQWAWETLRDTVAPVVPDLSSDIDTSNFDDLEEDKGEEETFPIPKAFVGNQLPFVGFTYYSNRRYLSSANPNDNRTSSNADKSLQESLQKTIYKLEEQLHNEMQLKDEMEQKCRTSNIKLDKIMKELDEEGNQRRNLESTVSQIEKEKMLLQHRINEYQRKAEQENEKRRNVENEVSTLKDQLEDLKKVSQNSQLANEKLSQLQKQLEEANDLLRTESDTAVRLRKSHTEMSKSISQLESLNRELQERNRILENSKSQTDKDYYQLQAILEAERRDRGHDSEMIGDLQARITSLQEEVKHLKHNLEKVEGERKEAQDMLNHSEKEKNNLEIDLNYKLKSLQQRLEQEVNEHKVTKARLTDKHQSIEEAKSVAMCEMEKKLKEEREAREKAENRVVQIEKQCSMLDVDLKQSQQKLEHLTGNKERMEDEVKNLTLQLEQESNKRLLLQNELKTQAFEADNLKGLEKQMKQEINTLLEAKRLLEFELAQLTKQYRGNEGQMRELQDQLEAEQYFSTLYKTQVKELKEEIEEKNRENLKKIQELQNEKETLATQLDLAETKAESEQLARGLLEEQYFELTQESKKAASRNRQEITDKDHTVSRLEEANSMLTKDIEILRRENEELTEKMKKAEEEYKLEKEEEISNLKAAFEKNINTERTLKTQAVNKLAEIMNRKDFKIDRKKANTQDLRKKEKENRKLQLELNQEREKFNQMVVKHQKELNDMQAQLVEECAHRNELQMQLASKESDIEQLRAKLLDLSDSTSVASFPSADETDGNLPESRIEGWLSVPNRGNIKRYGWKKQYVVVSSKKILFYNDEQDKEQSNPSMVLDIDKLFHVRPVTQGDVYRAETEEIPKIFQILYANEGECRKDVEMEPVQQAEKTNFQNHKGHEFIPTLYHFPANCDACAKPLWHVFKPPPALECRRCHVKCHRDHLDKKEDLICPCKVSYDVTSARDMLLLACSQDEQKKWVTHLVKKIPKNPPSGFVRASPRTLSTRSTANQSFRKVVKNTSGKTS
# [7] = target: T2, Mitogen-activated protein kinase kinase kinase 5 (Homo sapiens) (UniProt Q99683); assay: Inhibition of recombinant human Ask1 kinase assessed as residual activity at 10 uM in presence of 100 uM ATP; summary of the method: as §1
# T2 sequence (whole entry): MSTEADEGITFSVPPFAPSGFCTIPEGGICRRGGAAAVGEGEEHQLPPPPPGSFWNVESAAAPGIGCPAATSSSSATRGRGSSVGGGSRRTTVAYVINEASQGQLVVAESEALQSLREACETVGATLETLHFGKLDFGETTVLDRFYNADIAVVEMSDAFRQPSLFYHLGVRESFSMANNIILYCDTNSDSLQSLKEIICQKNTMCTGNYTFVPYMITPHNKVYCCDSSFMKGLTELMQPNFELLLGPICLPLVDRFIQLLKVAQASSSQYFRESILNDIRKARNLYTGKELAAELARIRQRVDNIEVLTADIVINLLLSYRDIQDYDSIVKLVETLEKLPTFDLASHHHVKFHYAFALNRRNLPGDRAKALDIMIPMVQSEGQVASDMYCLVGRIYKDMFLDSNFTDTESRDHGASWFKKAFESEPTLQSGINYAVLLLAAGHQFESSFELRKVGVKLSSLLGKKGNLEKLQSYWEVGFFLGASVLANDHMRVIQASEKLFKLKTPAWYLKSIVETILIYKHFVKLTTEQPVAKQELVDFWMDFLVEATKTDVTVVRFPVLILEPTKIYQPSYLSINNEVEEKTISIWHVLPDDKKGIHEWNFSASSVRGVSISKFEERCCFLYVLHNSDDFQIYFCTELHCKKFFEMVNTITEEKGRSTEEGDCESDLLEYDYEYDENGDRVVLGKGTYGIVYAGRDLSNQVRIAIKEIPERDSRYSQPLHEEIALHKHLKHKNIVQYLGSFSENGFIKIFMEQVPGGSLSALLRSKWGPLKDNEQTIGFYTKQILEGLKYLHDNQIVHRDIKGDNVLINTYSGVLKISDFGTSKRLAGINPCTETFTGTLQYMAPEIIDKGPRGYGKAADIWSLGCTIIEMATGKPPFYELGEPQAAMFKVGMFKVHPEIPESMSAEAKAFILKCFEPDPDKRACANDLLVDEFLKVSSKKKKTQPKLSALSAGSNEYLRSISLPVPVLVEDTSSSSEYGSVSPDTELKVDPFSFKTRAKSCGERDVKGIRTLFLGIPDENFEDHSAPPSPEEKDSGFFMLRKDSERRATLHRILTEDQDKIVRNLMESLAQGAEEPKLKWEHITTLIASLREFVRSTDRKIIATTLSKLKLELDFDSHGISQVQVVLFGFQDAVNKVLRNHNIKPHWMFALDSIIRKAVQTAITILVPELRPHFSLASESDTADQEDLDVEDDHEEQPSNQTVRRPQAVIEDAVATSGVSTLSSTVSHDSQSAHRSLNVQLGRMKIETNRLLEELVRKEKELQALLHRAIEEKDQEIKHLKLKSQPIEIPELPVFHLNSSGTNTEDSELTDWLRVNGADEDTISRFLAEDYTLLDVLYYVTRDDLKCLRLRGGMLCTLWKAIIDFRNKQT
# [8] = target: Mitogen-activated protein kinase 10 (Homo sapiens) (UniProt P53779); assay: Inhibition of recombinant human Jnk3 kinase assessed as residual activity at 10 uM in presence of 100 uM ATP; summary of the method: as §1
# Mitogen-activated protein kinase 10 (Homo sapiens), sequence (P53779 whole entry): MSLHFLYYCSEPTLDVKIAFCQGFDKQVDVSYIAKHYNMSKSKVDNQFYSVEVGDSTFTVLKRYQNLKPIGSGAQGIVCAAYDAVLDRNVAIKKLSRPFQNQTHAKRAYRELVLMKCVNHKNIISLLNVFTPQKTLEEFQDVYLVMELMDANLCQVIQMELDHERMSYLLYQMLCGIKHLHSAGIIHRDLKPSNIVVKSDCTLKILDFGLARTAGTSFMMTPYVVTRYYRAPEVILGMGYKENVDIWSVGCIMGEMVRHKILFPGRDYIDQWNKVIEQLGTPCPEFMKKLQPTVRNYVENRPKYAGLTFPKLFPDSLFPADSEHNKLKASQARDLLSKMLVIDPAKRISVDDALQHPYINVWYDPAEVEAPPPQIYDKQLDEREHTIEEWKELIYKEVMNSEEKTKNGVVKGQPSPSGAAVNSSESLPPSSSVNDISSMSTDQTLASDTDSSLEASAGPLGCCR
# [9] = Competitive inhibition of recombinant human CK2 activity by Lineweaver-Burk plot analysis
Structure (SMILES),IC50 (Casein kinase II) [µM],other results
O=C(O)CCCSc1ncnc2sc3c(c12)CCCC3,> 33,
Cc1nc(SCCC(=O)O)c2c3c(sc2n1)CCCC3,15.8,
Cc1ccc(-c2csc3ncnc(SCCC(=O)O)c23)cc1C,0.175,
CC1CCc2c(sc3ncnc(SCC(=O)O)c23)C1 (stereo not given),1.78,
CC(Sc1ncnc2sc3c(c12)CCCC3)C(=O)O (stereo not given),17,
CCOc1ccc(-c2csc3ncnc(SCCC(=O)O)c23)cc1,0.125,Activity [1]: 0.86%; Activity [2]: 115%; Activity [3]: 76%; Activity [4]: 48%; Activity [5]: 99%; Activity [6]: 115%; Activity [7]: 100%; Activity [8]: 94%
Cc1sc2ncnc(SCc3cccc(C(=O)O)c3)c2c1C,17.8,
Cc1sc2ncnc(SCCC(=O)O)c2c1C,11.3,
O=C(O)CCSc1ncnc2scc(-c3ccc(Cl)cc3)c12,0.175,
O=C(O)CCSc1ncnc2scc(-c3ccc(F)cc3)c12,1.2,
Cc1sc2ncnc(SC(C)C(=O)O)c2c1C (stereo not given),> 33,
Cc1ccc(-c2csc3ncnc(SC(C)C(=O)O)c23)cc1 (stereo not given),31,
O=C(O)CSc1ncnc2scc(-c3ccc(Br)cc3)c12,14,
CCC(Sc1ncnc2sc3c(c12)CCCC3)C(=O)O (stereo not given),> 33,
O=C(O)CSc1ncnc2scc(-c3ccc(Cl)cc3)c12,32,
Cc1cc2c(SCC(=O)O)ncnc2s1,4,
Cc1ccc(-c2csc3ncnc(SCCC(=O)O)c23)cc1,0.1,Ki [9]: 0.04 µM; Activity [1]: 0.72%; Activity [2]: 114%; Activity [3]: 70%; Activity [4]: 23%; Activity [5]: 92%; Activity [6]: 126%; Activity [7]: 92%; Activity [8]: 104%
Cc1sc2ncnc(SCC(=O)O)c2c1-c1ccccc1,> 33,
O=C(O)CSc1ncnc2scc(-c3ccccc3)c12,30,

# The next lines start with results.
IC50 (Casein kinase II) [µM],Structure (SMILES),other results
> 33,CCC(Sc1ncnc2scc(-c3ccc(C)cc3)c12)C(=O)O (stereo not given),
> 33,CCC(Sc1ncnc2scc(-c3ccc(Cl)cc3)c12)C(=O)O (stereo not given),
3.5,Cc1nc(SCCC(=O)O)c2cc(-c3ccccc3)sc2n1,
20,CC1CCc2c(sc3ncnc(SC(C)C(=O)O)c23)C1 (stereo not given),
23,CC(Sc1ncnc2scc(-c3ccccc3)c12)C(=O)O (stereo not given),
7,Cc1cc2c(SCCC(=O)O)ncnc2s1,
1.25,O=C(O)CSc1ncnc2sc(-c3ccccc3)cc12,
17.8,Cc1sc2ncnc(SCC(=O)O)c2c1C,
> 33,O=C(O)c1ccc(CSc2ncnc3sc4c(c23)CCCC4)cc1,
